Source: ChEMBL document CHEMBL1137681, “Design, synthesis and characterization of N9/N7-substituted 6-aminopurines as VEGF-R and EGF-R inhibitors” (Eur J Med Chem, 2009)
Activity calls are given as the source filed them. The calls are words filed in the database; no cut-off is given here.

Experiments:
[1] = target: T1, Ephrin type-B receptor 4 (Homo sapiens) (UniProt P54760); assay: Inhibition of EPHB4 up to 100 uM
T1 sequence (whole entry): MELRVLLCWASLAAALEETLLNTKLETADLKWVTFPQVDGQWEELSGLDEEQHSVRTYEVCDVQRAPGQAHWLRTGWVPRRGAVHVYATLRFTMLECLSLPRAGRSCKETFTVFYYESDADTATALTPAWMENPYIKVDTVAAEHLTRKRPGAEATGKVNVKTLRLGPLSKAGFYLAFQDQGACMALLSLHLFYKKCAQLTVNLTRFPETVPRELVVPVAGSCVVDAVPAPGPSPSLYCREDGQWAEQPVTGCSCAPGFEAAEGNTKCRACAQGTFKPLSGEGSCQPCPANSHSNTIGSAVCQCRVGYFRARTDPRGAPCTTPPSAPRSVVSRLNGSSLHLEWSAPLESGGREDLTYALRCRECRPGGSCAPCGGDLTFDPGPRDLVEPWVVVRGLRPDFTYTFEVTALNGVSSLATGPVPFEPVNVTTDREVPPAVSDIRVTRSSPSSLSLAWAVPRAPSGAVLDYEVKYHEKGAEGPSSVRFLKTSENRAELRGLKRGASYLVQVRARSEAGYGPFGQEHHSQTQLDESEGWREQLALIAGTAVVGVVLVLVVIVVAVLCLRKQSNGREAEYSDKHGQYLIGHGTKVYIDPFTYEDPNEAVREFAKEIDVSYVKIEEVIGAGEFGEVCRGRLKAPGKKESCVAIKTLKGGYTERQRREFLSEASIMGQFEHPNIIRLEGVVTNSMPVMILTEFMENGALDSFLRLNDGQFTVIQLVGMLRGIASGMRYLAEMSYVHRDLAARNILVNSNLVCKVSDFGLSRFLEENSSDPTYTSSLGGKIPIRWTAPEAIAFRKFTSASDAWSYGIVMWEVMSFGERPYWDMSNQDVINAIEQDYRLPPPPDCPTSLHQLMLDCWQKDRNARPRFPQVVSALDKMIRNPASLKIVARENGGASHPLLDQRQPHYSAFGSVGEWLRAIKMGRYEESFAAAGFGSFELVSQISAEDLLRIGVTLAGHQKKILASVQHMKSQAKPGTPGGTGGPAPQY
Method in brief: (§1)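 Buffer: HEPES-NaOH pH 7.5, Mg2+/Mn2+, vanadate, DTT, PEG20000, 1% DMSO. Incubated 30 °C for 80 min, stopped with 2% H3PO4, washed, and scintillation-counted. IC50 from 10 concentrations in singlicate.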

[2] = target: Cyclin-dependent kinase 4/cyclin D1 (Homo sapiens) (UniProt P11802+P24385); assay: Inhibition of CDK4/Cyclin D1 up to 100 uM; format: protein-complex assay
Method in brief: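 Buffer: HEPES-NaOH pH 7.5, Mg2+/Mn2+, vanadate, DTT, PEG20000, 1% DMSO. Incubated 80 min at 30 °C, stopped with 2% H3PO4, washed with 0.9% NaCl, and counted by scintillation. IC50 from 10 concentrations, singlicate.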

[3] = target: Insulin receptor (Homo sapiens) (UniProt P06213); assay: Inhibition of INSR up to 100 uM
[4] = target: Insulin-like growth factor 1 receptor (Homo sapiens) (UniProt P08069); assay: Inhibition of IGF1R up to 100 uM; method in brief: as §1
[5] = target: T2, Aurora kinase A (Homo sapiens) (UniProt O14965); assay: Inhibition of Aurora A up to 100 uM
T2 sequence (whole entry): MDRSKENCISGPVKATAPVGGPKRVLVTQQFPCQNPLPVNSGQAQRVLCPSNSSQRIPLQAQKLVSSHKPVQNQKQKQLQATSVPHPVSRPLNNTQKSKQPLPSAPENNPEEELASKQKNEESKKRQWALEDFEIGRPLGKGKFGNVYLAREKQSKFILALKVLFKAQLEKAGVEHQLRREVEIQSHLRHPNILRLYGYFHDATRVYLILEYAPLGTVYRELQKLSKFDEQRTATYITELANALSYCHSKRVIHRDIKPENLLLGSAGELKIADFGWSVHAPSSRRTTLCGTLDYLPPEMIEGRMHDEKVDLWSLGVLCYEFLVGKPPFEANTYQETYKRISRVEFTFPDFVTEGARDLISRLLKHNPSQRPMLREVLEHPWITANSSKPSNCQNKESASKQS
Method in brief: (§2)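 Buffer was HEPES-NaOH pH 7.5 with MgCl2, MnCl2, vanadate, DTT, PEG20000 and 1% DMSO. Run 80 min at 30 °C, quenched with 2% H3PO4, NaCl-washed, then scintillation-counted. IC50 fitted from 10 concentrations tested once each.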

[6] = system: Serine/threonine-protein kinase B-raf (Homo sapiens), P15056 [V600E]; assay: Inhibition of BRAF V600E mutant
[7] = target: Mitogen-activated protein kinase kinase kinase 8 (Homo sapiens) (UniProt P41279); assay: Inhibition of COT
[8] = target: Vascular endothelial growth factor receptor 3 (Homo sapiens, UniProt P35916); assay: Inhibition of VEGFR3 up to 100 uM
[9] = target: MAP kinase-interacting serine/threonine-protein kinase 1 (Homo sapiens) (UniProt Q9BUB5); assay: Inhibition of MNK1 at 10 uM
[10] = target: Receptor tyrosine-protein kinase erbB-2 (Homo sapiens, UniProt P04626); assay: Inhibition of ERBB2 up to 100 uM; method in brief: as §1
[11] = target: Aurora kinase B (Homo sapiens, UniProt Q96GD4); assay: Inhibition of Aurora B up to 100 uM; method in brief: as §2
[12] = target: Ribosomal protein S6 kinase alpha-5 (Homo sapiens) (UniProt O75582); assay: Inhibition of MSK1 at 10 uM
[13] = Inhibition of PKBbeta S474D mutant at 10 uM
[14] = target: Mitogen-activated protein kinase 11 (Homo sapiens) (UniProt Q15759); assay: Inhibition of SAPK2b at 10 uM
[15] = system: Serine/threonine-protein kinase B-raf (Homo sapiens), P15056 [V600E]; assay: Inhibition of BRAF V600E mutant up to 100 uM
[16] = system: RAC-alpha serine/threonine-protein kinase (Homo sapiens), P31749 [S473D]; assay: Inhibition of PKBalpha S473D mutant at 10 uM
[17] = target: Dual specificity tyrosine-phosphorylation-regulated kinase 2 (Homo sapiens) (UniProt Q92630); assay: Inhibition of human DYRK2 at 10 uM
[18] = target: Mitogen-activated protein kinase 9 (Homo sapiens) (UniProt P45984); assay: Inhibition of human JNK2 at 10 uM
[19] = target: Mitogen-activated protein kinase 3 (Homo sapiens) (UniProt P27361); assay: Inhibition of human ERK1 at 10 uM
[20] = target: SRSF protein kinase 1 (Homo sapiens) (UniProt Q96SB4); assay: Inhibition of SRPK1 at 10 uM
[21] = target: MAP kinase-interacting serine/threonine-protein kinase 2 (Homo sapiens) (UniProt Q9HBH9); assay: Inhibition of MNK2alpha at 10 uM
[22] = target: Mitogen-activated protein kinase 15 (Homo sapiens) (UniProt Q8TD08); assay: Inhibition of ERK8 at 10 uM
[23] = target: Serine/threonine-protein kinase pim-3 (Homo sapiens) (UniProt Q86V86); assay: Inhibition of human PIM3 at 10 uM

Serine/threonine-protein kinase B-raf (Homo sapiens), P15056 [V600E], sequence (P15056 whole entry V600E): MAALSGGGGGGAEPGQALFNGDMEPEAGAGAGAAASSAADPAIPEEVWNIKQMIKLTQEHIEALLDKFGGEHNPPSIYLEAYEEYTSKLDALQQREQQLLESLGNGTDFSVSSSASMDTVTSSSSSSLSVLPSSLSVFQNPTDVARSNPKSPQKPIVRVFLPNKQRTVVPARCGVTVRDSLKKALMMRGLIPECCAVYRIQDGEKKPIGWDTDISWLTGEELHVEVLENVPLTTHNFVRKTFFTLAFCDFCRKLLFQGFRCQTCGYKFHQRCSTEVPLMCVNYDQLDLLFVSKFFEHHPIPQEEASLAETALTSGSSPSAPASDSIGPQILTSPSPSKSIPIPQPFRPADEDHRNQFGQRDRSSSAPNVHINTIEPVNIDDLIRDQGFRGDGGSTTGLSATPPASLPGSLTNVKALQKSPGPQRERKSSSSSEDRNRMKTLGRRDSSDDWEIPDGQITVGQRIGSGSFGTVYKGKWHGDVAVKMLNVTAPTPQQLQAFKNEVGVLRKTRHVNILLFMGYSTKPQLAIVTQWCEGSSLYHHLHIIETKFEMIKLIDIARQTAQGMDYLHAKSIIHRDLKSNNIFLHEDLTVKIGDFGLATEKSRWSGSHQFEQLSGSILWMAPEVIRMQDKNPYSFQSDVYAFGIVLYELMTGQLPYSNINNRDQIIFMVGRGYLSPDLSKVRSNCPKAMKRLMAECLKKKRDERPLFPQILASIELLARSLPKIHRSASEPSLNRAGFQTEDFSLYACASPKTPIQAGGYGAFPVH
Insulin-like growth factor 1 receptor (Homo sapiens), sequence (P08069 31-736 limits assumed): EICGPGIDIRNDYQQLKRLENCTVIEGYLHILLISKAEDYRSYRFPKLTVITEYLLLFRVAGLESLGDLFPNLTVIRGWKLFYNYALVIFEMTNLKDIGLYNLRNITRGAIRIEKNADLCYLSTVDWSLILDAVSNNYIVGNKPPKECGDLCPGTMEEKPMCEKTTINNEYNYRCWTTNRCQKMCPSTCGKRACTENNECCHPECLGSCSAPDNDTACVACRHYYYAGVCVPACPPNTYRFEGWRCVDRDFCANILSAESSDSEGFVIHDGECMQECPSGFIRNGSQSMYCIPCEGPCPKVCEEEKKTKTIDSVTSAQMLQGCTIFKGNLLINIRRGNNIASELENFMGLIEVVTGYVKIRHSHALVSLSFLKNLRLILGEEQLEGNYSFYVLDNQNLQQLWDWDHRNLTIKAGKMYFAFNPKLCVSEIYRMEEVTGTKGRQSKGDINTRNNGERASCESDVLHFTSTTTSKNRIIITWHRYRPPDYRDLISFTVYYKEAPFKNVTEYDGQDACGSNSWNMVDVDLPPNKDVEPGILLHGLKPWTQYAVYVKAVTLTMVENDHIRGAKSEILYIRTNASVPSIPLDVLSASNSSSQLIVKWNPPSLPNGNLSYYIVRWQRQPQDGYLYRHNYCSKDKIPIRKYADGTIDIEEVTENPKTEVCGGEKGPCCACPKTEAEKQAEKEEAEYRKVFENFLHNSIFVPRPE
Insulin-like growth factor 1 receptor (Homo sapiens), sequence (P08069 741-1367 limits assumed): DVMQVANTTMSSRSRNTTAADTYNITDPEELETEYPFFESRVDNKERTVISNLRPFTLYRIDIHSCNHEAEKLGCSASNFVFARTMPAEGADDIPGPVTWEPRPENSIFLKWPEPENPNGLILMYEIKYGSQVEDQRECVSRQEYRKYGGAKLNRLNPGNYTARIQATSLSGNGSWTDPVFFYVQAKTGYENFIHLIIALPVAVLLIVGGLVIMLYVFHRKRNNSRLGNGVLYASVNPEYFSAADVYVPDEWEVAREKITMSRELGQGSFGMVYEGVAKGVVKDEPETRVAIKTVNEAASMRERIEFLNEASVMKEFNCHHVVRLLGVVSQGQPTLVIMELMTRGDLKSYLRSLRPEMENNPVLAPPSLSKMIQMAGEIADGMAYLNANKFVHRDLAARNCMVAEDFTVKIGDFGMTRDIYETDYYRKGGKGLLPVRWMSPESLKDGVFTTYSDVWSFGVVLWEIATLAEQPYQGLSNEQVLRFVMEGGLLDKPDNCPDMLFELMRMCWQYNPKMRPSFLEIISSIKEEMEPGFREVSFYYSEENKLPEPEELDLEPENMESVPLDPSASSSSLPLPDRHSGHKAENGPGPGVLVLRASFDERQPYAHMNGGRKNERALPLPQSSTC
Insulin receptor (Homo sapiens), sequence (P06213 28-758 limits assumed): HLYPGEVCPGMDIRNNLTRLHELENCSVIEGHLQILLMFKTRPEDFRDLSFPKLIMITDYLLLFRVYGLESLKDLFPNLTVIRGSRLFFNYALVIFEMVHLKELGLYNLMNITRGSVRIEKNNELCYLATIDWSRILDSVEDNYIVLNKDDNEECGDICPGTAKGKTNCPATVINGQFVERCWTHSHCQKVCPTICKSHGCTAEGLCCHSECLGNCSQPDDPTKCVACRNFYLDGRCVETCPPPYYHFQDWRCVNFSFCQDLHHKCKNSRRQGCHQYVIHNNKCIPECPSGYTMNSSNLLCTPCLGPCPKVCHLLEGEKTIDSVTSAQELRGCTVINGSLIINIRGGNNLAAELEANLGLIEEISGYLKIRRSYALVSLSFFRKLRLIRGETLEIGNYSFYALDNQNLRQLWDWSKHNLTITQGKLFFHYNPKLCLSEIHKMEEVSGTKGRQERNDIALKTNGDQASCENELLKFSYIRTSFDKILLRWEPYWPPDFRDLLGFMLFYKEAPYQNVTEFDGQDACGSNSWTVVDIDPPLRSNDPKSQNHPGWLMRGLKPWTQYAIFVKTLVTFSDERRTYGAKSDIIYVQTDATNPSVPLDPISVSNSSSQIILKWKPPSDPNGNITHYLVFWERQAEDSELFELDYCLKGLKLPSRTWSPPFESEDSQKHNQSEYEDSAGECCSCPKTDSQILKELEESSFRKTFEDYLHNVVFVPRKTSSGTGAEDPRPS
Insulin receptor (Homo sapiens), sequence (P06213 763-1382 limits assumed): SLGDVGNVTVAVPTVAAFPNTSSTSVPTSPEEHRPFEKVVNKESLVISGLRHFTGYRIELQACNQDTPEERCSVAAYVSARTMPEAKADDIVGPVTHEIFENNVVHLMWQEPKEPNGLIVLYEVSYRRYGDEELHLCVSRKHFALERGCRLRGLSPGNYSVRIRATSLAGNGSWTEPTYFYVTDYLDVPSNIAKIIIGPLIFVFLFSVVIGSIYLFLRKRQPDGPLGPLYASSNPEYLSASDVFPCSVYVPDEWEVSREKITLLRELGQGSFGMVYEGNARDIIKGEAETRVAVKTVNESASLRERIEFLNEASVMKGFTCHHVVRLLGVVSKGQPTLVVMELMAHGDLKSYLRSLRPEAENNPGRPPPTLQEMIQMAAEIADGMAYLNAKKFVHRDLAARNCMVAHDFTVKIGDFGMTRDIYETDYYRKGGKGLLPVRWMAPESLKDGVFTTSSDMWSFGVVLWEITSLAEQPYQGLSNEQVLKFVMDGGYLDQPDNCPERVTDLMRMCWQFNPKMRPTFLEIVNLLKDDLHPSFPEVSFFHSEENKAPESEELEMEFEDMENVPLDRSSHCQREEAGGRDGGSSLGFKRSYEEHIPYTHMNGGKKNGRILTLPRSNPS
Mitogen-activated protein kinase kinase kinase 8 (Homo sapiens), sequence (P41279 whole entry): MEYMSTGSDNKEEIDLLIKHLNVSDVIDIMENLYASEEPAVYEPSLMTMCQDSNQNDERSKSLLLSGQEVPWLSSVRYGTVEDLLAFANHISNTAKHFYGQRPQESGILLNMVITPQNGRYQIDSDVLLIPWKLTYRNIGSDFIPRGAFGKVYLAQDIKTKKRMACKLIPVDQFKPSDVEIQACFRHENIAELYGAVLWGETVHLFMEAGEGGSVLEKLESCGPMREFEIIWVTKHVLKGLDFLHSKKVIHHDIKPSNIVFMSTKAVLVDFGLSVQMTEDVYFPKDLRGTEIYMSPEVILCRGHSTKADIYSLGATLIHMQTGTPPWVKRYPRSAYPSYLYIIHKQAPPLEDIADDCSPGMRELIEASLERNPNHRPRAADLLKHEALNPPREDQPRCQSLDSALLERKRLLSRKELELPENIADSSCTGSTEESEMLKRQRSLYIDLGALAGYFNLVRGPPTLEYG
MAP kinase-interacting serine/threonine-protein kinase 1 (Homo sapiens), sequence (Q9BUB5 whole entry, looked up): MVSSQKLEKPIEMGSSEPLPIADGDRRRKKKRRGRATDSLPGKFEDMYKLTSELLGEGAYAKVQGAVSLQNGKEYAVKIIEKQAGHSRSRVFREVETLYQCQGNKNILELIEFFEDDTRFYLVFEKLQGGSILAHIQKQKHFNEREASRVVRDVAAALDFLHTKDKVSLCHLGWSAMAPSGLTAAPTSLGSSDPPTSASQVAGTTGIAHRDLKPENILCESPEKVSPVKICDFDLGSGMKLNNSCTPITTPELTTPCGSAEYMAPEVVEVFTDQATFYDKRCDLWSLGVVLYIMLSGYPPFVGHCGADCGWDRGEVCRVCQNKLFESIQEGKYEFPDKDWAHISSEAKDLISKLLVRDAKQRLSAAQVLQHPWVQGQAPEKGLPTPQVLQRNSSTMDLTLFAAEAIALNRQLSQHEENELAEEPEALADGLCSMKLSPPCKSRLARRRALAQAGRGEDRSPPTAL
Dual specificity tyrosine-phosphorylation-regulated kinase 2 (Homo sapiens), sequence (Q92630 whole entry): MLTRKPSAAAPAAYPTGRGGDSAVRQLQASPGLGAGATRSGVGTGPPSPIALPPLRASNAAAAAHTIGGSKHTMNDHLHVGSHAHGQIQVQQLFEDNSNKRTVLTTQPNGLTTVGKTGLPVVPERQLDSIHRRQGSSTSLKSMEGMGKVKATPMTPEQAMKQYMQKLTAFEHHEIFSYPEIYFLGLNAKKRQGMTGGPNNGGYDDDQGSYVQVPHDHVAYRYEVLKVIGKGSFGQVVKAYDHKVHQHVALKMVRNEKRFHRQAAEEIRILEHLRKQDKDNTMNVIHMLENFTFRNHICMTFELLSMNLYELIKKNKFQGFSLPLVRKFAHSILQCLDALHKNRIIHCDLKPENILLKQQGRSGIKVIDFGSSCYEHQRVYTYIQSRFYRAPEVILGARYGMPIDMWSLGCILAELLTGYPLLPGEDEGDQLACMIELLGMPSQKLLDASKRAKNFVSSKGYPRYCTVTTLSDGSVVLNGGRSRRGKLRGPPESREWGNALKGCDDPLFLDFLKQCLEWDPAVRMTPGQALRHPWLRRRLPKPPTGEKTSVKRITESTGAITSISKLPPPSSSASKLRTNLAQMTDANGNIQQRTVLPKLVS

## Nc1ncnc2ncn(CC(=O)c3ccccc3)c12
[1]
  inhibition: inactive
[2]
  inhibition: inactive
[3]
  inhibition: inactive
[4]
  inhibition: inactive
[5]
  inhibition: inactive
[6]
  inhibition: inactive
[7]
  inhibition: inactive
[8]
  inhibition: inactive

## CN(C)c1ncnc2c1ncn2CC(=O)c1c[nH]c2ccccc12
[1]
  inhibition: inactive
[2]
  inhibition: inactive
[3]
  inhibition: inactive
[4]
  inhibition: inactive
[5]
  inhibition: inactive
[6]
  inhibition: inactive
[7]
  inhibition: inactive

## Nc1ncnc2c1ncn2CC(=O)c1ccccn1
[1]
  inhibition: inactive
[2]
  inhibition: inactive
[3]
  inhibition: inactive
[4]
  inhibition: inactive
[5]
  inhibition: inactive
[6]
  inhibition: inactive
[7]
  inhibition: inactive

## Nc1ncnc2c1ncn2CC(=O)c1c[nH]c2ccccc12
[1]
  inhibition: inactive
[9]
  inhibition: 73%
[2]
  inhibition: inactive
[3]
  inhibition: inactive
[4]
  inhibition: inactive
[5]
  inhibition: inactive
[7]
  inhibition: inactive

## COc1ncnc2ncn(CC(=O)c3ccccc3)c12
[1]
  inhibition: inactive
[2]
  inhibition: inactive
[3]
  inhibition: inactive
[4]
  inhibition: inactive
[5]
  inhibition: inactive
[6]
  inhibition: inactive
[7]
  inhibition: inactive

## Nc1ncnc2c1ncn2CC(=O)c1cccnc1
[1]
  inhibition: inactive
[2]
  inhibition: inactive
[3]
  inhibition: inactive
[4]
  inhibition: inactive
[5]
  inhibition: inactive
[6]
  inhibition: inactive
[7]
  inhibition: inactive

## COc1ncnc2c1ncn2CC(=O)c1ccccc1
[1]
  inhibition: inactive
[2]
  inhibition: inactive
[3]
  inhibition: inactive
[4]
  inhibition: inactive
[5]
  inhibition: inactive
[6]
  inhibition: inactive
[7]
  inhibition: inactive

## Nc1ncnc2c1ncn2CC(=O)c1ccccc1
[1]
  inhibition: inactive
[2]
  inhibition: inactive
[3]
  inhibition: inactive
[4]
  inhibition: inactive
[10]
  inhibition: inactive
[5]
  inhibition: inactive
[6]
  inhibition: inactive
[7]
  inhibition: inactive

## Nc1ncnc2ncn(CC(=O)c3c[nH]c4ccccc34)c12
[1]
  inhibition: inactive
[9]
  inhibition: inactive
[11]
  inhibition: inactive
[2]
  inhibition: inactive
[12]
  inhibition: inactive
[13]
  inhibition: inactive
[14]
  inhibition: inactive
[15]
  inhibition: inactive
[16]
  inhibition: inactive
[3]
  inhibition: inactive
[4]
  inhibition: inactive
[5]
  inhibition: inactive
[6]
  inhibition: inactive
[17]
  inhibition: inactive
[18]
  inhibition: inactive
[19]
  inhibition: inactive
[20]
  inhibition: inactive
[7]
  inhibition: inactive
[21]
  inhibition: inactive
[22]
  inhibition: inactive
[23]
  inhibition: inactive
